From ChEMBL document CHEMBL2407032, “Structural modification of pantothenamides counteracts degradation by pantetheinase and improves antiplasmodial activity” (ACS Med Chem Lett, 2013) come the findings set out here.

Molecules are shown by their SMILES. pIC50: −log10 of the molar value. Where only a bound is given, the exact number is not on record here.

For series [1], the system named is Plasmodium falciparum. The series can be described thus: Antiplasmodial activity against intraerythrocytic Plasmodium falciparum 3D7 infected in human erythrocytes in heat treated RPMI-1640 culture medium assessed as parasite growth inhibition after 96 hrs by microscopic analysis. In kind it is functional, organism-based. Conditions: 3D7, 96 h. In a few lines:
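3D7 ring-stage-initiated cultures in erythrocytes, grown 96 h in aged Albumax-complete RPMI. The medium was heat-treated for a prolonged time to reduce pantetheinase activity and held 1 μM pantothenic acid. IC50 from concentration-response. Mean ± SEM (or range/2) of at least two independent experiments, each in triplicate.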

Series [2] deals with Jurkat. Kind of series: Cytotoxicity against human Jurkat cells after 96 hrs by SYBR green assay in presence of pantothenic acid. In kind it is cell-based. In a few lines:
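Human leukemic T-cell line grown 96 h in medium with 1 μM pantothenic acid. IC50 from concentration-response profiles. Means ± SEM of three independent experiments performed in triplicate.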

Series [3] can be described thus: Selectivity index, ratio of IC50 for human Jurkat cells to IC50 for intraerythrocytic Plasmodium falciparum 3D7 infected in human erythrocytes in fresh RPMI-1640 culture medium. In kind it is toxicity, cell-based. The note with it: read-out: Ratio IC50.
The subject of series [4] is pantetheinase. The series can be described thus: Drug metabolism of the compound assessed as compound hydrolysis at 200 uM after 10 mins by fluorescence assay in presence of recombinant human pantetheinase. Type of series: physicochemical. The note with it: read-out: Drug metabolism.
Series [5] relates to Plasmodium falciparum. The series can be described thus: Antiplasmodial activity against intraerythrocytic Plasmodium falciparum 3D7 infected in human erythrocytes in fresh RPMI-1640 culture medium assessed as parasite growth inhibition after 96 hrs by microscopic analysis in presence of pantetheinase. In kind it is functional, organism-based. The note with it: 3D7, 96 h. Put shortly: (§1)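 3D7 parasites in erythrocytes, started mostly at ring stage, grown 96 h in freshly prepared Albumax-complete RPMI (pantetheinase active) with 1 μM pantothenic acid. IC50 from concentration-response. Mean ± SEM (or range/2) of at least two independent experiments, each in triplicate.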

The subject of series [6] is Plasmodium falciparum. Kind of series: Antiplasmodial activity against intraerythrocytic Plasmodium falciparum 3D7 infected in human erythrocytes in fresh RPMI-1640 culture medium assessed as parasite growth inhibition after 96 hrs by microscopic analysis. Type of series: functional, organism-based. The note with it: 3D7, 96 h. Put shortly: as §1

In the case of `CCCCCCNC(=O)CNC(=O)[C@H](O)C(C)(C)CO`, the pIC50 in series [1] was 5.10; in series [2], 3.90; in series [5], 3.98; in series [6], 5.33. Moreover, the selectivity ratio in series [3] was determined as 27. Besides, the metabolised at 10 min, 200 µM in series [4] turned out to be 5%.

In the case of `CCSCCNC(=O)CCCNC(=O)[C@H](O)C(C)(C)CO`, the pIC50 in series [1] was 5.72; in series [2], less than 3.70; in series [5] it was 3.77; in series [6], 5.70. The selectivity ratio in series [3] is greater than 100. For the same compound, in series [4], the metabolised at 10 min, 200 µM is 5%.

For `CC(C)(CO)[C@@H](O)C(=O)NCCCC(=O)NCC1CCCCC1`, the pIC50 in series [1] is 5.48; in series [2], 3.95; in series [5] it was less than 3.70; in series [6], 5.68. In addition, the selectivity ratio in series [3] was 54. Further, the metabolised at 10 min, 200 µM in series [4] stood at 5%.

Take `CCCCCNC(=O)CCCNC(=O)[C@H](O)C(C)(C)CO`: the negative-log IC50 (pIC50) was 5.66 in series [1], 3.72 in series [2], 3.71 in series [5] and 5.41 in series [6]. The selectivity ratio in series [3] came out at 49. Besides, the metabolised at 10 min, 200 µM in series [4] was 5%.

Turning to `CC(C)(CO)[C@@H](O)C(=O)NCCCC(=O)NCc1ccc2c(c1)OCO2`, the pIC50 was 4.64 in series [2], 4.06 in series [5] and 5.62 in series [6]. Besides, in series [3], the selectivity ratio came to 9. The metabolised at 10 min, 200 µM in series [4] is 5%.
